Structures are written as SMILES. Converted amounts (≈) assume the structure as drawn.

The source of these data is ChEMBL document CHEMBL1157359, “Binding of ceftobiprole and comparators to the penicillin-binding proteins of Escherichia coli, Pseudomonas aeruginosa, Staphylococcus aureus, and Streptococcus pneumoniae” (Antimicrob Agents Chemother, 2007).

A short description of experiment [1]: Inhibition of bocillin FL binding to penicillin-susceptible Streptococcus pneumoniae OC 8865 penicillin-binding protein 1b. Put shortly:
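S. pneumoniae OC 8865 PBPs assayed in whole cells; drug competition followed by Bocillin FL labeling and imaging of labeled PBPs. IC50 is 50% inhibition of Bocillin FL binding compared with a no-drug control.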

Experiment [2] can be described thus: Inhibition of bocillin FL binding to Escherichia coli MC4100 penicillin-binding protein 6. The procedure, abridged:
(§1)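 Isolated E. coli MC4100 PBPs were competed with 10 drug concentrations from 0.016 μg/ml to 8 μg/ml, then labeled with Bocillin FL. Fluorescent PBP bands were imaged. IC50 is the concentration giving 50% inhibition of Bocillin FL binding to each PBP relative to a no-drug control.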

Experiment [3] is described as follows: Inhibition of bocillin FL binding to Escherichia coli MC4100 penicillin-binding protein 1a. Put shortly: (§2)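 Isolated E. coli MC4100 PBPs; competition with drug at 10 concentrations, 0.016 μg/ml to 8 μg/ml, then Bocillin FL labeling. Gel bands visualized by imaging. IC50 is the concentration giving 50% inhibition of Bocillin FL binding relative to a no-drug control.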

Experiment [4] can be described thus: Inhibition of bocillin FL binding to Escherichia coli MC4100 penicillin-binding protein 4. Put shortly:
as §1

The target in another experiment is T1, MecA (Staphylococcus aureus, UniProt Q7DHH4).
T1 sequence (Q7DHH4 whole entry): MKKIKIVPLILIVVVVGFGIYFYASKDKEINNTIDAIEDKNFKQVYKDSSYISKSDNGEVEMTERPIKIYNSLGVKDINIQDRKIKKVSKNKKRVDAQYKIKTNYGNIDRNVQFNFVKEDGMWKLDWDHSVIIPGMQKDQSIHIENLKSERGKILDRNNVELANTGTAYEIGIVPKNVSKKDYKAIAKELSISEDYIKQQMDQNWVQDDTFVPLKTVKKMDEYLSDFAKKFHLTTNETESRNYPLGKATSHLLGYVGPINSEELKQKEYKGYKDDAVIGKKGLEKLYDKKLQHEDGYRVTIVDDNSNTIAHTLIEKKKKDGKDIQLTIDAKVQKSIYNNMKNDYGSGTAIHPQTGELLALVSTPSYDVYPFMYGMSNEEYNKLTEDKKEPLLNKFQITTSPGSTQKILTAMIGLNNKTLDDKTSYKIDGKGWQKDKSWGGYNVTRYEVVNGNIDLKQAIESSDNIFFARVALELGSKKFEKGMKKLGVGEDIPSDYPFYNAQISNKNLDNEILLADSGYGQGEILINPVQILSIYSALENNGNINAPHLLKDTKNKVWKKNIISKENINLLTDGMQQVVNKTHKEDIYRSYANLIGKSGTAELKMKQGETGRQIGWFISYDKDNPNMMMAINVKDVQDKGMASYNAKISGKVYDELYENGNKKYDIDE
The experiment is described as follows: Inhibition of bocillin FL binding to methicillin-resistant Staphylococcus aureus OC 3726 penicillin-binding protein 2a. The procedure, abridged: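 OC 3726 membranes were first preincubated with 1 mg/ml clavulanic acid to saturate all PBPs except PBP2a. Drug was then added (0.16 μg/ml to 50 μg/ml), followed by Bocillin FL labeling and fluorescence imaging. IC50 is 50% inhibition of PBP2a labeling compared with the no-drug (0 μg/ml) sample.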

The nature of experiment [5]: Inhibition of bocillin FL binding to Escherichia coli MC4100 penicillin-binding protein 3. The procedure, abridged:
as §1

The target of experiment [6] is T2, Cell shape peptidoglycan synthetase penicillin-binding protein 2 (Escherichia coli, UniProt Q2TL65).
T2 sequence (Q2TL65 whole entry): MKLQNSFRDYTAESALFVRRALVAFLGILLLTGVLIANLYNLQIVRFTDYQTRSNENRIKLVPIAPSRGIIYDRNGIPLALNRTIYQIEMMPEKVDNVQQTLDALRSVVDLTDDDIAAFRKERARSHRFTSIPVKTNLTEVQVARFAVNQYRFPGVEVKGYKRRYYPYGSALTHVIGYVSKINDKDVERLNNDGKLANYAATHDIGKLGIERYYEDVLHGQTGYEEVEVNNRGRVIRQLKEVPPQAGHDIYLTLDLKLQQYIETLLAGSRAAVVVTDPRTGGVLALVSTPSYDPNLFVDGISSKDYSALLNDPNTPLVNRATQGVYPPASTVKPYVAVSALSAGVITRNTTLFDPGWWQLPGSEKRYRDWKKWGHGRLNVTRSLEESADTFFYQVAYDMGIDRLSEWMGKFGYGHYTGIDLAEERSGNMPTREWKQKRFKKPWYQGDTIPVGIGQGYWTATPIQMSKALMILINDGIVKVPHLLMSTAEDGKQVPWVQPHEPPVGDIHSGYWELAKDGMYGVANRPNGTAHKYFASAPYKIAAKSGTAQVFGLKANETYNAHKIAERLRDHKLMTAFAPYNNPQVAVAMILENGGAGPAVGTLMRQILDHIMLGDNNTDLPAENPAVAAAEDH
The experiment is described as follows: Inhibition of bocillin FL binding to Escherichia coli MC4100 penicillin-binding protein 2. The procedure, abridged:
as §2

Experiment [7] can be described thus: Inhibition of bocillin FL binding to Escherichia coli MC4100 penicillin-binding protein 5. The procedure, abridged:
as §1

The nature of experiment [8]: Inhibition of bocillin FL binding to Escherichia coli MC4100 penicillin-binding protein 1b. Put shortly: as §1
The next experiment concerns Escherichia coli. The experiment is described as follows: Antibacterial activity against Escherichia coli MC4100 by CLSI method. It counts as functional.
The test system of the next experiment is Staphylococcus aureus. Description: Antibacterial activity against methicillin-resistant Staphylococcus aureus OC 3726 by CLSI method. It counts as functional.

On to `Nc1nc(/C(=N/O)C(=O)N[C@@H]2C(=O)N3C(C(=O)O)=C(/C=C4\CCN([C@@H]5CCNC5)C4=O)CS[C@H]23)ns1` [CEFTOBIPROLE], for which the IC50 in experiment [1] was 0.05 µg/mL (≈ 0.0935 µM); in [2], 3 µg/mL (≈ 5.61 µM); in experiment [3] it was 0.3 µg/mL (≈ 0.561 µM); in experiment [4], 0.5 µg/mL (≈ 0.935 µM); on MecA, 1.68 µM; in experiment [5] it was 0.2 µg/mL (≈ 0.374 µM). In addition, the IC50 in [6] was 0.374 µM; in experiment [7] it was above 8 µg/mL; in experiment [8], 8 µg/mL (≈ 15 µM). Moreover, the MIC against Escherichia coli was 0.03 µg/mL (≈ 0.0561 µM); against Staphylococcus aureus, 2 µg/mL (≈ 3.74 µM).
Consider `CO/N=C(\C(=O)N[C@@H]1C(=O)N2C(C(=O)O)=C(CSc3nc(=O)c(O)nn3C)CS[C@H]12)c1csc(N)n1` (stereo in doubt) [CEFTRIAXONE], for which the IC50 in experiment [1] is 0.03 µg/mL (≈ 0.0541 µM); in experiment [2], above 8 µg/mL; in [3], 0.2 µg/mL (≈ 0.361 µM); in experiment [4], 0.4 µg/mL (≈ 0.721 µM); on MecA it was above 90.2 µM; in experiment [5], below 0.01 µg/mL. Further, the figures for the IC50 in [6], in experiment [7] and in experiment [8] were 0.361 µM, 6 µg/mL (≈ 10.8 µM) and 0.5 µg/mL (≈ 0.902 µM), respectively. Also, the minimal inhibitory concentration (MIC) in the experiment with Escherichia coli is 0.06 µg/mL (≈ 0.108 µM); in the experiment on Staphylococcus aureus, above 64 µg/mL.
For the compound `CC(C)(O/N=C(\C(=O)N[C@@H]1C(=O)N2C(C(=O)[O-])=C(C[n+]3ccccc3)CS[C@H]12)c1csc(N)n1)C(=O)O` [CEFTAZIDIME], the IC50 in [2] is above 4 µg/mL; in [3], 1.1 µg/mL (≈ 2.01 µM); in experiment [4] it was above 4 µg/mL; at MecA it was above 91.5 µM; in [5], 0.07 µg/mL (≈ 0.128 µM); in experiment [6], 7.32 µM. For the same compound, the IC50 in [7] is above 4 µg/mL; in [8], 1.1 µg/mL (≈ 2.01 µM). The figures for the MIC against Escherichia coli and in the experiment on Staphylococcus aureus were 0.12 µg/mL (≈ 0.22 µM) and above 128 µg/mL, respectively.

What is called IC50 is the concentration at which inhibition is half-maximal. Low values mean greater potency in that assay, high ones weaker potency in that assay. In general, MIC refers to the smallest concentration in the dilution series that meets the test's criterion for growth inhibition. Read a high MIC as weaker potency.
